Paper PMC7497186 (The Journal of Pharmacy and Pharmacology, 2020)
Like-named read-outs stand apart in the source and are kept apart here.

How the values were obtained:
human recombinant 5-LOX = target: T1, human recombinant 5-LOX (Homo sapiens, UniProt P09917); assay: 5-LOX inhibition, UV-Vis spectrophotometric assay; type: biochemical; details: for inhibition at 10 µM: read-out: % inhibition of 5-LOX
T1 sequence (P09917 1-674): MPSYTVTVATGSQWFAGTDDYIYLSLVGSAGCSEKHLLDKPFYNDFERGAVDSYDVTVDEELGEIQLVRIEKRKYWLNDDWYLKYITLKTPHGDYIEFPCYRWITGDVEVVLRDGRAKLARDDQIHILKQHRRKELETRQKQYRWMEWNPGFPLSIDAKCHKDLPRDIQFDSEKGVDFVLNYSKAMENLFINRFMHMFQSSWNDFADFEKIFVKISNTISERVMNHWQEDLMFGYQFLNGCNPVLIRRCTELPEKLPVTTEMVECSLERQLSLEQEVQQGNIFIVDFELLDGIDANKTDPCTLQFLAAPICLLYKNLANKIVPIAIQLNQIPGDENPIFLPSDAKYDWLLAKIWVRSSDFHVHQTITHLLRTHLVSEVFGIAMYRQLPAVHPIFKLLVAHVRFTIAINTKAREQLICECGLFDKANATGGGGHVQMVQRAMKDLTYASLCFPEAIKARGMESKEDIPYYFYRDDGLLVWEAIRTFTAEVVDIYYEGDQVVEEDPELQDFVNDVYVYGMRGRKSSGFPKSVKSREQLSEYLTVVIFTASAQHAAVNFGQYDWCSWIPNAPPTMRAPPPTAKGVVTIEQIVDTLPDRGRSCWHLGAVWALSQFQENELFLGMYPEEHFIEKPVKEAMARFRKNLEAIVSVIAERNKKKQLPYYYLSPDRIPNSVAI
Method in brief: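 Human recombinant 5-LOX (0.5 unit/ml final) pre-incubated 5 min at RT in the dark with test compound, CaCl2 (0.4 mm final), L-α-phosphatidylcholine type II-S (24 µg/ml final) and ATP (0.2 mm final). Reaction started with arachidonic acid (50 µm final) in quartz microcuvettes. 5-HpETE conjugated diene formation followed as absorbance increase at 234 nm (ε = 25 000 M−1 cm−1).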

[1] = system: TNF-α in THP-1 macrophages; assay: Cytokine profiling THP-1 macrophages: TNF-α; type: cell-based, human; details: for level of TNF-α: CTRL 1 22.305 ± 2.753; for inhibition at 10 µM: Homo sapiens, THP-1, read-out: % inhibition of TNF-α
SW480 cells = assay: Cytotoxicity, acid phosphatase assay, SW480 cells; type: cell-based, human; details: 10, 30 and 50 µM, 24 h
Method in brief: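 SW480 cells seeded at 4 × 10^4 per well 24 h before compound exposure, then exposed to test compound for 24 h. Wells washed with PBS. Acid phosphatase substrate (p-nitrophenyl phosphate in sodium acetate, 0.1% Triton X-100, pH 5.5) added for 1 h at 37°C, 5% CO2, in the dark. Stopped with NaOH; absorbance read at 405 nm. Mean ± SEM, n = 4.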

IL-10−/− colitis mice = details: IL-10 -/- murine model of colitis; cited from earlier work
[2] = system: IL-8 from LPS-induced SW480 cells; assay: IL-8 from LPS-induced SW480 cells; type: cell-based, human; details: for level of IL-8: 10 µM, LPS-induced SW480 cells, CTRL 1 3.324 ± 0.076; for inhibition at 10 µM: Homo sapiens, SW480, read-out: % inhibition of IL-8 over CTRL 1
DSS colitis mice = details: cited from earlier work
[3] = system: nitric oxide (NO) released from SW480 cells; assay: Nitric oxide inhibition, GREISS assay, LPS-induced SW480 cells; type: cell-based, human; details: for inhibition at 10 µM: SW480, read-out: % inhibition of NO released; for % inhibition of NO released: 10 µM, mean ± SEM, n = 3
Method in brief: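 SW480 cells stimulated with 1 µg/ml S. typhimurium LPS plus IFN-γ for 48 h at 37°C, 5% CO2. Fresh supernatant mixed with an equal volume of sulphanilamide for 10 min at RT in the dark, then NED added for 20 min. Absorbance read at 540 nm; nitrite quantified against a 0–100 NO2 standard curve. Mean ± SEM, n = 3.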

THP-1 macrophages = assay: Cytotoxicity, acid phosphatase assay, THP-1 macrophages; type: cell-based, human; details: 10, 30 and 50 µM, 24 h
Method in brief: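 THP-1 monocytes seeded at 4 × 10^4 per well, PMA-differentiated for 48 h, then rested for 3 days. Macrophages exposed to test compound for 24 h and washed with PBS. p-Nitrophenyl phosphate substrate (sodium acetate, 0.1% Triton X-100, pH 5.5) added for 1 h at 37°C in the dark. Stopped with NaOH; read at 405 nm. Mean ± SEM, n = 4.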

[4] = system: IL-6 in THP-1 macrophages; assay: Cytokine profiling THP-1 macrophages: IL-6; type: cell-based, human; details: for level of IL-6: 24 h, CTRL 1 1.666 ± 0.256; for inhibition at 10 µM: Homo sapiens, THP-1, read-out: IL-6 inhibition over CTRL 1
[5] = system: nitric oxide (NO) released from SW480 cells; details: read-out: IC50 NO inhibition, reported value; literature value; cited from earlier work
[6] = system: IL-1β in THP-1 macrophages; assay: Cytokine profiling THP-1 macrophages: IL-1β; type: cell-based, human; details: 10 µM, LPS-stimulated THP-1 macrophages; CTRL 1 0.329 ± 0.042
[7] = 10 µM, LPS-stimulated THP-1 macrophages
[8] = Homo sapiens, SW480, read-out: IC50 NO inhibition

Row | Molecule | level of TNF-α [1, 7] | level of IL-8 [2] | inhibition at 10 µM [2] | IC50 [3, 8] | inhibition at 10 µM (human recombinant 5-LOX) | level of IL-6 [4, 7] | % inhibition of NO released ([3]; LPS-induced SW480 cells) | also measured
1 | CC(Cc1ccc(O)c(O)c1)C(C)Cc1ccc(O)c(O)c1 (stereo not drawn) [NDGA, nordihydroguaiaretic acid, reference compound] |  |  |  |  |  |  |  | % inhibition of 5-LOX (human recombinant 5-LOX; screened at 10 µM, mean ± SEM, n = 3): 51.92 ± 1.01%
2 | O=C(O)c1ccc(C[C@@]2(C3=Cc4ccccc4C3)Cc3ccccc3[C@H]2O)cc1 [compound 2, 4-(((1'S,2'S)-1'-hydroxy-1',3'-dihydro-1H,2'H-[2,2'-biinden]-2'-yl)methyl)benzoic acid] | 11.613 ± 0.162 pg/µg ml | 2.529 ± 0.058 pg/µg ml | 23.9% | 19.7 ± 7.88 µM | 45.3 ± 5.28% | 0.132 ± 0.038 pg/µg ml |  | inhibition at 10 µM [1]: 45.2%; cytotoxicity in SW480 cells (SW480 cells): no cytotoxicity effects; DAI (IL-10−/− colitis mice): reduced; colon cytokine levels of TNFα, IL-6 and IL1b (DSS colitis mice; DSS colitis mice): reduced; DAI (DSS colitis mice; acute 5% DSS murine model of colitis): reduced; MPO activity, a measure of inflammatory cell infiltration (DSS colitis mice; murine model of colitis, model not given): significantly reduced; inhibition at 10 µM ([3]; Homo sapiens): 56.5 ± 3.09%; cytotoxicity in THP-1 macrophages (THP-1 macrophages): no cytotoxicity effects; inhibition at 10 µM [4]: 92.1%
3 | O=C(O)c1ccc(C[C@@]2(C3=Cc4ccccc4C3)Cc3ccccc3C2=O)cc1 [compound 6, (S)-4-((1'-oxo-1',3'-dihydro-1H,2'H-[2,2'-biinden]-2'-yl)methyl)benzoic acid] |  |  |  |  |  |  | inhibited NO production | 
4 | O=C(O)c1ccc(CC2(C3=Cc4ccccc4C3)Cc3ccccc3C2)cc1 [compound 7, 4-((1',3'-dihydro-1H,2'H-[2,2'-biinden]-2'-yl)methyl)benzoic acid] |  | 2.676 ± 0.142 pg/µg ml | 19.5% |  | 39.7 ± 4.95% |  | inhibited NO production | cytotoxicity in SW480 cells (SW480 cells): no cytotoxicity effects; cytotoxicity in THP-1 macrophages (THP-1 macrophages): no cytotoxicity effects; IL-6 inhibition over CTRL 1 [4, 7]: less potent but statistically significant
5 | O[C@@H]1c2ccccc2C[C@@]1(Cc1ccccc1)C1=Cc2ccccc2C1 [compound 8, (1S,2S)-2-benzyl-2,3-dihydro-1H,1'H-[2,2'-biinden]-1-ol] | 14.193 ± 1.685 pg/µg ml | 2.288 ± 0.059 pg/µg ml | 31.2% |  |  | 0.075 ± 0.019 pg/µg ml |  | inhibition at 10 µM [1]: 33%; inhibition at 10 µM [4]: 95.5%
6 | O=C1c2ccccc2C[C@@]1(Cc1ccccc1)C1=Cc2ccccc2C1 [compound 9, (S)-2-benzyl-2,3-dihydro-1H,1'H-[2,2'-biinden]-1-one] |  |  |  | 20.5 ± 2.89 µM |  |  | inhibited NO production | 
7 | C[C@]12CCC(=O)C=C1CC[C@@H]1[C@@H]2[C@@H](O)C[C@@]2(C)[C@H]1CC[C@]2(O)C(=O)CO [hydrocortisone, reference compound] |  |  |  | 48.7 µM |  |  |  | inhibition at 10 µM ([3]; Homo sapiens): 43.5 ± 12.3%
8 | CC(c1cc2ccccc2s1)N(O)C(N)=O (stereo not drawn) [zileuton, reference compound] |  |  |  |  | 45.2 ± 5.36% |  |  | 
9 | COc1c(O)cc2oc3cc(O)c(CC=C(C)C)c(O)c3c(=O)c2c1CC=C(C)C [α-mangostin, reference compound] |  |  |  |  |  |  | 61.63 ± 7.50% | IC50 [5]: 12.2 µM; IC50 ([3]; read-out: IC50 NO inhibition, LPS-induced SW480 cells): 8.87 ± 1.18 µM
10 | Infliximab: positive control; anti-TNF-α therapy for IBD treatment | 0.002 ± 0 pg/µg ml |  |  |  |  | 0.924 ± 0.180 pg/µg ml |  | % inhibition of TNF-α [1, 7]: 99.98%; level of IL-1β [6]: 0.329 ± 0.059 pg/µg ml
